# Published values gathered from unrelated publications.
# Protocols differ between the studies behind these lines.
# Target: Serine/threonine-protein kinase STK11 (STK11, Homo sapiens, UniProt Q15831)
# One construct used (Q15831 1-433): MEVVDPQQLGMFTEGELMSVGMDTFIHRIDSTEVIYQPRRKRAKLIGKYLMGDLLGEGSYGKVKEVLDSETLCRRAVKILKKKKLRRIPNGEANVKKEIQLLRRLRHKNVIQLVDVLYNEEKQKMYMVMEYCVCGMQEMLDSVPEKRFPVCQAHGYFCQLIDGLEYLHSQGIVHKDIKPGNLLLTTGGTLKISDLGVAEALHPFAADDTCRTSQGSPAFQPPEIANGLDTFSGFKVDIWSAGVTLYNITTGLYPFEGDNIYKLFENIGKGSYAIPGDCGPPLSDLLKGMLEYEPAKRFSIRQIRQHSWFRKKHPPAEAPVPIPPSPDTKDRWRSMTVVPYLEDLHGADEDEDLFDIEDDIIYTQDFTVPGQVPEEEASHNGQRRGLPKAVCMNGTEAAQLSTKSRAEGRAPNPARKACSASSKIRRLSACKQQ
SMILES,read-out,method,concentration,remaining binding [%]
O=C(NC[C@@H]1[C@H]2CN(C(=O)OCc3cc(C(F)(F)F)cc(C(F)(F)F)c3)C[C@@H]12)c1ccc2[nH]nnc2c1,cell-free assay,competition with immobilised ligand,1 µM,100
CNC(=O)[C@@H]1CC[C@@H](n2c(-c3ccc4cnccc4c3)nc3ccc(C(=O)NCc4cccc(C(N)=O)c4)cc32)C1,binding,competition with immobilised ligand,1 µM,93
C=CC(=O)N1CCC(C(=O)NCC(=O)N2CCN(c3nc(-c4cnc(N)nc4C(F)F)nc(N4CCOCC4)n3)CC2)CC1,binding,competition with immobilised ligand,1 µM,100
COc1cnc(Nc2cccc(S(N)(=O)=O)c2)nc1N1CCN(c2ccccc2)CC1,binding,competition with immobilised ligand,1 µM,82
O=C(NCC1CCOCC1)c1n[nH]cc1NC(=O)c1c(F)cccc1F,binding,competition with immobilised ligand,1 µM,100
O=C(Nc1cccnn1)N1CCC(=Cc2cccc(Oc3ccc(C(F)(F)F)cn3)c2)CC1,cell-free assay,competition with immobilised ligand,1 µM,100
CC1CCCN1c1nccc(-c2cnn3ncccc23)n1 (stereo not drawn),binding,,1 µM,100
O=C(O)[C@H]1[C@H](Cn2nnc3ccccc3c2=O)CC[C@@H]1C(=O)c1ccc(OCCC2CCOCC2)cc1,cell-free assay,competition with immobilised ligand,1 µM,76
C[C@H]1CCN(c2nccc(-c3cnn4ncccc34)n2)C1,binding,,1 µM,80
O=C(c1ccc(Nc2ncc(Cl)c(-c3ccc(Cl)s3)n2)cc1)N1CCC(N2CCCC2)CC1,binding,competition with immobilised ligand,1 µM,7.2
N[C@H]1CCN(c2nccc(-c3cnn4ncccc34)n2)C1,binding,,1 µM,65
O=C(NCCCN1CCOCC1)c1ccc(Nc2ncc(Cl)c(-c3ccc(Cl)s3)n2)cc1,binding,competition with immobilised ligand,1 µM,0
CS(=O)(=O)N1CCCC(NC(=O)[C@H](CCC2CCCCC2)NC(=O)c2ccc(CNc3ncnc4c3nnn4-c3ccccc3)cc2)C1 (stereo partly drawn),cell-free assay,competition with immobilised ligand,0.1 µM,100
COc1ccnn2ncc(-c3ccnc(N(C)C)n3)c12,binding,,1 µM,91
C[C@@H]1CN(c2ccc3ncc(-c4ccc5[nH]nc(C6CC6)c5c4)n3n2)C[C@H](C)O1,binding,competition with immobilised ligand,0.5 µM,94
FC(F)(F)Oc1cccc(-c2cnc3ccc(-c4ccncc4)nn23)c1,cell-free assay,competition with immobilised ligand,5 µM,72
O=C(c1ccc(Nc2nccc(-c3cc4ccccc4s3)n2)cc1)N1CCC(N2CCCC2)CC1,binding,competition with immobilised ligand,1 µM,4.3
Cc1nc(C2CCN(C(=O)c3ccc(OC(F)(F)F)cc3N)CC2)c2ncc(N3CCN(C)CC3)cc2n1,cell-free assay,competition with immobilised ligand,1 µM,100
c1cnn2ncc(-c3ccnc(N4CCC45COC5)n3)c2c1,binding,,1 µM,84
C[C@@H](c1ccc(-n2cnc3c(N)ncnc32)cc1)N1CCc2nn(C)c(Cc3ccccc3)c2C1=O,binding,competition with immobilised ligand,0.1 µM,100
CCc1ccccc1C(=O)Nc1n[nH]c2c(C)c(F)c(C3C(C#N)=C(C)N(C)C(C)=C3C#N)cc12,cell-free assay,competition with immobilised ligand,1 µM,100
F[C@@H]1CCN(c2nccc(-c3cnn4ncccc34)n2)C1,binding,,1 µM,100
CO[C@H]1CC[C@H](CNc2ccc(S(=O)(=O)NC(=O)c3ccc(N4CCN(CC5=C(c6ccc(Cl)cc6)CC(C)(C)CC5)CC4)cc3Oc3cnc4[nH]ccc4c3)cc2[N+](=O)[O-])CC1,cell-free assay,competition with immobilised ligand,1 µM,59
Nc1ncc2c(n1)-c1c([nH]c3ccc(C#CC4CC4)cc13)CCCC2,binding,competition with immobilised ligand,1 µM,100
